Screening data from PubChem BioAssay.
Sampled rows, rich in hits. Any-hit rate of the full collection: about 3.5%.
MrgX1 PAM – human MrgX1 positive allosteric modulation, primary screen. MrgX1-HEK293, Fluo-4 calcium flux, FDSS; active compounds read high. B-score at 10 µM. 310,000 compounds, 0.63% hits;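 active = plate-corrected calcium response at least 3 library SD above typical, normal starting fluorescence, not activating the receptor alone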;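 also: compound read alongside a low EC10 to EC30 dose of BAM8-22 agonist; peak minus trough fluorescence over baseline measured at the second addition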
Target sequence (Q96LB2 whole entry, looked up): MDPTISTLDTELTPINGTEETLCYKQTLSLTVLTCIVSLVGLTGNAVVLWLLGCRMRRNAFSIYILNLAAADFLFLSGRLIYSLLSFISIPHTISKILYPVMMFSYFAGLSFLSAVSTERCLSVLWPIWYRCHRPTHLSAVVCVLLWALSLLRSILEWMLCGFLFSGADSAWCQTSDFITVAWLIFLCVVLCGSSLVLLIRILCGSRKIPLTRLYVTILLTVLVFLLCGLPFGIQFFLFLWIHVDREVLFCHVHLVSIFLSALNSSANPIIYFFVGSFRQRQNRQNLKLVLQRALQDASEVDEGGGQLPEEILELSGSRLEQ
MrgX1 antagonist – blocks BAM8-22 activation of human MrgX1 receptor | B-score at 10 µM | 310,000 compounds, 1.3% hits | MRGX1-HEK293 calcium flux, Fluo-4, BAM8-22 antagonism; active compounds read low | Q96LB2;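 active = calcium-response B-score plate-corrected more than 3 library SD below zero, starting fluorescence within 5 deviations, no agonist response on first addition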;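 also: peak minus trough fluorescence over baseline after final BAM8-22 challenge near maximal dose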
MrgX1 ag – human MrgX1 receptor agonism, primary screen; 310,000 compounds, 0.44% hits; B-score at 10 µM; AID 588627; MrgX1-HEK293 cells, Fluo-4 calcium fluorescence, agonist mode; active compounds read high;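 active = calcium response B-score plate-corrected fluorescence ratio at least 3 library SD, with starting fluorescence B-score inside 5 SD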
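Material: HEK293 cells stably expressing human MrgX1 receptor | Quantity: 15,000 cells per well | Times: Cells plated overnight, dye loaded 0.5 h 37 °C, 0.5 h room temperature | Measured by: Kinetic Fluo-4 NW fluorescence of intracellular calcium | Control set: Positive and negative controls per plate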
RGS4 act – potentiators or activators of RGS4; B-score at 10 µM; HEK293 M3R/inducible RGS4, carbachol calcium flux Fluo4; active compounds read low; AID 463111; 310,000 compounds, 0.92% hits;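 active = B-score of the integrated calcium signal more than 4 SD below the library mean, with starting fluorescence not abnormally high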;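 also: negative B-score means reduced calcium response which marks RGS4 activation or potentiation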
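Material: M3R-expressing HEK293 line, RGS4 induced by doxycycline | Schedule: Overnight RGS4 induction, 30 min dye load 37 °C, 20 min compound RT | Measured by: Fluo4 fluorescence kinetic imaging of calcium | Read-out: Integrated calcium ratio converted to B score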
RGS4 block – inhibitors of human RGS4; P49798; HEK293 M3R/RGS4 inducible, Fluo-4 calcium flux; active compounds read high; triggered by carbachol at its EC20; B-score at 10 µM; 310,000 compounds, 0.45% hits;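 active = B-score, a plate-corrected calcium signal, over three deviations above library mean, with baseline fluorescence within five deviations of library mean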;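 also: RGS4 expression induced by doxycycline in cells with stable M3 receptor; B-score is computed from the integrated fluorescence ratio over baseline after carbachol; higher B-score means a larger calcium signal and so more RGS4 inhibition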
Target sequence (P49798 whole entry, looked up): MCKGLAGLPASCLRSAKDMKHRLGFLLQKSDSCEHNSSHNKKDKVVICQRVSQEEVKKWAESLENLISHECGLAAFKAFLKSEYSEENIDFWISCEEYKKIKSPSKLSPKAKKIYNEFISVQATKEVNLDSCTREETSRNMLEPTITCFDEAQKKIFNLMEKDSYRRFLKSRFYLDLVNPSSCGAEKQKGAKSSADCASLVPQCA
MrgX1 PAM conf – confirmation of human MrgX1 receptor positive allosteric modulators; shares compounds with MrgX1 PAM; MrgX1-HEK293, Fluo-4 calcium fluorescence, FDSS; activation (ratio percentage), % at 10 µM; 1,200 compounds, 13% hits; AID 602413;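 active = ratio at least 3 SD above the weak peptide control, stable starting fluorescence, no direct agonism earlier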;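 also: compound followed by low BAM8-22 agonist challenge near EC20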
HEK293 Ca flux – MrgX1 antagonist counter-screen hit in parental HEK293 cells | 4,000 compounds, 2% hits | shares compounds with MrgX1 antagonist | fluorescence ratio F(max-min)/F0 at 10 µM | Fluo-4 calcium fluorescence, FDSS;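 active = duplicate-averaged calcium fluorescence ratio at least three times the standard deviation of buffer wells, a nonspecific response in parental cells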
HEK293 Ca counter – activity in parental HEK293 cells without MrgX1; shares compounds with MrgX1 antagonist; parental HEK293 calcium flux, Fluo-4 fluorescence ratio; active compounds read high; fluorescence ratio F(max-min)/F0 at 10 µM; 4,000 compounds, 0.4% hits;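 active = calcium fluorescence ratio, averaged over duplicates, at least 3 SD of the buffer-well ratio, meaning a nonspecific response in receptor-free cells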;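 also: untransfected parental HEK293 lacking MrgX1 used as counterscreen for MrgX1 allosteric activators; fluorescence change taken during the second addition on a kinetic imager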
HEK293 Ca cntr2 – activity in parental HEK293 cells lacking MrgX1 receptor; fluorescence ratio F(max-min)/F0 at 10 µM; shares compounds with MrgX1 antagonist; 4,000 compounds, 8.7% hits; Fluo-4 calcium fluorescence (FDSS); active compounds read high;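 active = calcium fluorescence ratio at least three times the spread of buffer wells, meaning a non-specific response in parental cells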
An asterisk follows results filed as active; i = inactive; . = no result given.

SMILES	MrgX1 PAM	MrgX1 antagonist	MrgX1 ag	RGS4 act	RGS4 block	MrgX1 PAM conf	HEK293 Ca flux	HEK293 Ca counter	HEK293 Ca cntr2
Cc1ccc2c(c1)C1CN(C)CCC1N2Sc1ccccc1[N+](=O)[O-] (stereo not drawn)	i	i	i	i	i	.	.	.	.
O=C1c2cccc(OCC(=O)N3CCCc4ccccc43)c2CCN1Cc1cccnc1	18*	i	i	i	i	i	i	i	i
Cc1nc(-c2cccc(NC(=O)C3CCCCC3)c2)cs1	17*	i	i	i	i	i	i	i	i
CCC(C)(C)C(=O)O[C@H]1C[C@@H](C)C=C2C=C[C@H](C)[C@H](CC[C@@H]3C[C@@H](O)CC(=O)O3)[C@H]21	i	i	i	i	i	.	.	.	.
COC(=O)COc1ccc(S(=O)(=O)NCc2ccc3c(c2)OCO3)cc1	i	i	i	i	i	.	.	.	.
OC(CCN1CCCCC1)(c1ccccc1)C1C[C@@H]2C=C[C@H]1C2 (stereo partly drawn)	6.5*	i	i	.	.	i	i	i	i
COCC(C)n1c(SCC(=O)c2cc(C)n(C)c2C)nc2ccccc2c1=O (stereo not drawn)	13*	i	i	i	i	i	i	i	i
COc1ccccc1NC(=O)c1cc2cc(Br)ccc2cc1O	8.4*	i	i	i	i	16%*	i	i	i
C=CCOc1ccc(C(c2c(C(=O)O)[nH]c3ccccc23)c2c(C(=O)O)[nH]c3ccccc23)cc1	i	i	i	i	i	.	.	.	.
COc1ccccc1N1CCN(C2=Nc3cccc4cccc2c34)CC1	8.9*	i	i	-7*	i	i	i	i	i
Cc1cccc(NC(=O)CSc2nc3ccccc3nc2N2CC(C)OC(C)C2)c1 (stereo not drawn)	i	i	i	i	i	.	.	.	.
COc1nc(NC(=O)c2ccc(F)cc2)nc(OC)c1-c1ccccc1	8.2*	i	i	i	i	i	i	i	i
Cc1cccc(C(=O)N2CCCC(CCC(=O)N3CCN(c4ccccn4)CC3)C2)c1C (stereo not drawn)	9.4*	i	i	i	i	i	i	i	i
CC1(C)CC(=O)c2sc(NS(=O)(=O)c3ccc(F)cc3)nc2C1	31*	i	i	i	i	6.6%*	i	i	i
COc1ccc(-c2nnc(NC(=O)c3ccc(S(=O)(=O)N4COCC4(C)C)cc3)o2)cc1	7*	i	i	i	i	i	i	i	i
CCC1CCCCN1CCCNC(=O)CNC(=O)c1nn(-c2ccc(OC)c(Cl)c2)c(=O)c2ccccc12 (stereo not drawn)	i	i	i	i	i	.	.	.	.
O=C(CCN1CCc2ccccc2C1)Nc1ccc(F)c(F)c1	25*	i	i	i	i	i	i	i	i
Cc1cc(C)c(S(C)(=O)=O)c(Sc2ccc(Cl)cc2)n1	i	i	i	i	i	.	.	.	.
CS(=O)(=O)c1ccc2nc(NC(=O)c3cccs3)sc2c1	24*	i	i	.	.	17%*	i	i	i
O=C(O)CCC(=O)Nc1ccccc1C(=O)N1CCN(c2ccc(Cl)cc2)CC1	i	i	i	i	i	.	.	.	.
CCOC(=O)C1CCCN(C(=O)c2ccc(S(=O)(=O)N3CCCC3)cc2)C1 (stereo not drawn)	i	i	i	i	i	.	.	.	.
Cc1ccc(S(=O)(=O)N2CCN(C(=O)C3=COCCO3)CC2)cc1C	i	i	i	i	i	.	.	.	.
CC(C)c1ccc(C(=O)NCCCN(C)C)cc1	i	i	i	i	i	.	.	.	.
O=C(COc1ccccc1)Nc1ccccc1N1CCN(c2ccccc2)CC1	13*	i	i	i	i	i	i	i	i
COc1ccc(CC(=O)Nc2ccccc2Oc2ccccc2)cc1	8.3*	i	i	i	i	i	i	i	i
SMILES	MrgX1 PAM	MrgX1 antagonist	MrgX1 ag	RGS4 act	RGS4 block	MrgX1 PAM conf	HEK293 Ca flux	HEK293 Ca counter	HEK293 Ca cntr2
O=C1N=c2ccccc2=C1c1sc(NS(=O)(=O)c2ccccc2)nc1O	21*	i	i	i	i	i	i	i	i
C[C@H](Nc1ncnc2sc3c(c12)CCC3)C(=O)O	i	i	i	i	i	.	.	.	.
Cc1ccc(NC(=O)Cn2cc3c(n2)CCC(C)C3)cc1 (stereo not drawn)	i	i	i	i	i	.	.	.	.
NC(=O)c1oc2ccccc2c1NC(=O)CN1CCCCC1	9.1*	i	i	i	i	9.3%*	i	i	i
COc1ccc(CN(CC2CCCO2)C(=O)c2cc3sccc3n2C)c(OC)c1 (stereo not drawn)	6.5*	i	i	i	i	i	i	i	i
CC(=O)c1cccc(NC(=O)C(C)OC(=O)Cc2c[nH]c3ccccc23)c1 (stereo not drawn)	i	i	i	i	i	.	.	.	.
CS(=O)(=O)Nc1ccc(C2=NN(S(C)(=O)=O)C(c3ccc4nccnc4c3)C2)cc1 (stereo not drawn)	i	i	i	i	i	.	.	.	.
COc1ccccc1NC(=O)c1sc2nc(N3CCOCC3)c3c(c2c1N)CCCC3	i	i	i	i	i	.	.	.	.
CC(=O)N1CCN(C(=O)CCc2cc(C(C)(C)C)c(O)c(C(C)(C)C)c2)CC1	i	i	i	i	i	.	.	.	.
COc1ccccc1NC(=O)N1C2CCCC1CC(NC(=O)c1ccccc1)C2 (stereo not drawn)	i	i	i	i	i	.	.	.	.
Cc1ccc(-c2cc(C)nc3ncnn23)cc1	8.9*	i	i	i	i	i	i	i	i
CCC(=O)NCCc1nc2cc(NC(=O)c3cccc([N+](=O)[O-])c3)ccc2n1C	i	i	i	i	i	.	.	.	.
COc1ccccc1C(=O)NCCC(=O)Nc1ccc(OC(F)(F)F)cc1	i	i	i	i	i	.	.	.	.
O=[N+]([O-])c1cc([N+](=O)[O-])c(Oc2cc(F)ccc2F)cc1NN1CCCCC1	i	i	i	i	i	.	.	.	.
COc1ccc(CC(=O)N2CCC(c3ccccc3)C2)cc1 (stereo not drawn)	8*	i	i	i	i	i	i	i	i
Cc1cc(C)nc(N=Nc2c(O)n(Cc3ccc(Cl)cc3)c3ccccc23)n1	i	i	i	i	i	.	.	.	.
